# ChEMBL document CHEMBL3244116, “New antiarrhythmic agents. 2. Amide alkyl alpha-amino xylidides” (J Med Chem, 1979)
# Legend:
# Mus musculus [1] = experiment: Antiarrhythmic activity in Swiss albino mouse assessed as protection against chloroform-induced fibrillation at 100 mg/kg, sc treated 20 mins before chloroform challenge; type: functional, Heart; conditions: route subcutaneous
# In short: (§1)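 Mice were given test agents subcutaneously, 100 mg/kg in preliminary runs, and were then challenged with chloroform to induce ventricular fibrillation (a modification of Lawson's method). Protection is expressed as the percent of challenged animals that survived the challenge. In the same animals, ataxia, convulsions, loss of righting reflex and death were scored as the percent of treated animals.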
# Mus musculus [2] = experiment: Toxicity in Swiss albino mouse assessed as ataxia at 100 mg/kg, sc measured up to 20 mins; type: organism-based; design: dose 100 mg/kg, route subcutaneous; conditions: in vivo; in short: as §1
# Mus musculus [3] = experiment: Toxicity in Swiss albino mouse assessed as convulsion at 100 mg/kg, sc measured up to 20 mins; type: organism-based; design: dose 100 mg/kg, route subcutaneous; conditions: in vivo; in short: as §1
# Mus musculus [4] = experiment: Toxicity in Swiss albino mouse assessed as loss of righting reflex at 100 mg/kg, sc measured up to 20 mins; type: organism-based; design: dose 100 mg/kg, route subcutaneous; conditions: in vivo; in short: as §1
# [5] = Toxicity in Swiss albino mouse assessed as death at 100 mg/kg, sc measured up to 20 mins; type: organism-based; design: dose 100 mg/kg, route subcutaneous; conditions: in vivo, read-out: Activity
# In short: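 Mice given 100 mg/kg subcutaneously in preliminary screening, then later challenged with chloroform to induce ventricular fibrillation. CNS signs were recorded in the same animals. Value is the percent of treated animals that died.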
# Mus musculus [6] = experiment: Antiarrhythmic activity in sc dosed Swiss albino mouse assessed as protection against chloroform-induced ventricular fibrillation; type: functional; conditions: Heart; in short: as §1
# Mus musculus [7] = experiment: Ratio of lidocaine ED50 to compound ED50 for antiarrhythmic activity sc dosed Swiss albino mouse assessed as protection against chloroform-induced ventricular fibrillation; type: functional, Heart
# In short: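 Each ED50 against chloroform-induced ventricular fibrillation in subcutaneously dosed mice came from at least three doses. Potency was calculated relative to lidocaine on a molar basis.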
# Canis familiaris [8] = experiment: Antiarrhythmic activity in left anterior descending coronary artery ligated myocardial infarction dog model assessed as clearing value as reduction in ventricular ectopic beats to <= 5% for 5 mins at infusion rate 0.5 mg/kg/min, iv treated until arrhythmia cleared; type: functional, Canis lupus familiaris, Heart; design: scale not given: the % may be the effect or the level left
# In short: (§2)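 Test agents were infused intravenously into dogs with coronary artery ligation-induced myocardial infarction and ventricular arrhythmias. In some runs, infusion stopped at clearing or at convulsion. In others, it continued until clearing. Ectopic beats, CNS signs (convulsions, opisthotonus, clonic spasms), respiratory arrest and mean arterial blood pressure were recorded, and doses are given in mmol/kg. Values are means±SD of 5–14 experiments or the mean of 8.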
# Canis familiaris [9] = experiment: Antiarrhythmic activity in left anterior descending coronary artery ligated myocardial infarction dog model assessed as clearing value as reduction in ventricular ectopic beat rate per min at infusion rate 0.5 mg/kg/min, iv treated until arrhythmia cleared; type: functional, Canis lupus familiaris, Heart; in short: as §2
# Canis familiaris [10] = experiment: Antiarrhythmic activity in left anterior descending coronary artery ligated myocardial infarction dog model assessed as mean arterial blood pressure at infusion rate 0.5 mg/kg/min, iv; type: functional, Canis lupus familiaris; in short: as §2
# Canis familiaris [11] = experiment: Antiarrhythmic activity in iv dosed left anterior descending coronary artery ligated myocardial infarction dog model assessed as dose required to reduction in ventricular ectopic beats to <= 5% at infusion rate 0.5 mg/kg/min; type: functional, Canis lupus familiaris, Heart; in short: as §2
# Canis familiaris [12] = experiment: Toxicity in left anterior descending coronary artery ligated myocardial infarction dog model assessed as dose required to cause convulsion at infusion rate at 0.5 mg/kg/min; type: organism-based, Canis lupus familiaris; conditions: in vivo; in short: as §2
# Canis familiaris [13] = experiment: Toxicity in left anterior descending coronary artery ligated myocardial infarction dog model assessed as dose required to cause convulsion at infusion rate at 0.66 mg/kg/min; type: organism-based, Canis lupus familiaris; conditions: in vivo; in short: as §2
# Canis familiaris [14] = experiment: Toxicity in iv dosed left anterior descending coronary artery ligated myocardial infarction dog model assessed as dose required to cause convulsion after infusion off; type: organism-based, Canis lupus familiaris; conditions: in vivo; in short: as §2
smiles,measurement,setting,value
CCC(N)C(=O)N(CC)c1c(C)cccc1C.Cl (stereo not drawn),Activity,Mus musculus [1],100%
same,Activity,Mus musculus [2],100%
same,Activity,Mus musculus [3],100%
same,Activity,Mus musculus [4],0%
same,mortality at 20 min,[5],30%
CCN(CC)CC(=O)Nc1c(C)cccc1C [LIDOCAINE],Activity,Mus musculus [1],100%
same,Activity,Mus musculus [2],100%
same,Activity,Mus musculus [3],100%
same,Activity,Mus musculus [4],100%
same,mortality at 20 min,[5],0%
same,ED50,Mus musculus [6],260 µmol/kg
same,Ratio ED50,Mus musculus [7],1
same,Activity,Canis familiaris [8],4%
same,Activity,Canis familiaris [9],133 bpm
same,Activity,Canis familiaris [10],101 mmHg
same,Activity,Canis familiaris [11],0.21 mmol/kg
same,Activity,Canis familiaris [12],0.27 mmol/kg
CCCOc1cc(C)c(N(CC)C(=O)CN)c(C)c1.O=C(O)C(=O)O,Activity,Mus musculus [1],100%
same,Activity,Mus musculus [2],0%
same,Activity,Mus musculus [3],0%
same,Activity,Mus musculus [4],0%
same,mortality at 20 min,[5],0%
same,ED50,Mus musculus [6],160 µmol/kg
same,Ratio ED50,Mus musculus [7],1.6
same,Activity,Canis familiaris [8],1%
same,Activity,Canis familiaris [9],168 bpm
same,Activity,Canis familiaris [10],90 mmHg
same,Activity,Canis familiaris [11],0.09 mmol/kg
same,Activity,Canis familiaris [13],0.13 mmol/kg
same,Activity,Canis familiaris [14],0.16 mmol/kg
Cc1cccc(C)c1NC(=O)C(C)N (stereo not drawn) [TOCAINIDE],Activity,Mus musculus [1],20%
same,Activity,Mus musculus [2],10%
same,Activity,Mus musculus [3],0%
same,Activity,Mus musculus [4],0%
same,mortality at 20 min,[5],0%
same,ED50,Mus musculus [6],1300 µmol/kg
same,Ratio ED50,Mus musculus [7],0.2
same,Activity,Canis familiaris [8],2%
same,Activity,Canis familiaris [9],148 bpm
same,Activity,Canis familiaris [10],108 mmHg
same,Activity,Canis familiaris [11],0.32 mmol/kg
same,Activity,Canis familiaris [12],0.3 mmol/kg
Cc1cccc(C)c1NC(=O)CN [GLYCINEXYLIDIDE],Activity,Mus musculus [1],10%
same,Activity,Mus musculus [2],0%
same,Activity,Mus musculus [3],0%
same,Activity,Mus musculus [4],0%
same,mortality at 20 min,[5],0%
same,ED50,Mus musculus [6],900 µmol/kg
same,Ratio ED50,Mus musculus [7],0.3
CCCOc1cc(C)c(N(C)C(=O)CN)c(C)c1.O=C(O)C(=O)O,Activity,Mus musculus [1],70%
same,Activity,Mus musculus [2],20%
same,Activity,Mus musculus [3],0%
same,Activity,Mus musculus [4],0%
same,mortality at 20 min,[5],0%
same,ED50,Mus musculus [6],340 µmol/kg
same,Ratio ED50,Mus musculus [7],0.8
CCCCOc1cc(C)c(N(C)C(=O)CN)c(C)c1.O=C(O)C(=O)O,Activity,Mus musculus [1],100%
same,Activity,Mus musculus [2],0%
same,Activity,Mus musculus [3],0%
same,Activity,Mus musculus [4],0%
same,mortality at 20 min,[5],0%
same,ED50,Mus musculus [6],270 µmol/kg
same,Ratio ED50,Mus musculus [7],1
